Reference: the RNAGym collection of RNA variant scans (doi:10.1126/science.aae0568)
Fewer inactive variants are shown than the library holds.

B1: tRNA (parent)
chain: GUUCCGUUGGCGUAAUGGUAACGCGUCUCCCUCCUAAGGAGAAGACUGCGGGUUCGAGUCCCGUACGGAACG

Variants of: B1
Experiment: yeast fitness relative to wild type (ratio to wild type); higher = fitter; tRNA-Arg(CCU), competitive growth, 37 C, YPD
Procedure, shortened: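 Genotype frequency changes were the basis for Darwinian fitness relative to wild type. The frequencies came from 100-nucleotide paired-end sequencing of gene amplicons from the start population and each end population of pooled yeast strains with tRNA-Arg(CCU) gene variants at the native locus. Competition ran in YPD at 37°C for 24 hours in six replicates, genotypes needed ≥ 100 starting reads, and estimates < 0.5 were set to 0.5.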

Variant | yeast fitness
A21U C27G C30A | 0.514
A21G C31U U35C A40G A65U | ≤ 0.5
A21G C29A A37G A42U | 0.516
A21G G56A A65G C66U | 0.638
A21G G38C A40U G44C G67A A69C | ≤ 0.5
A21G G51U G58A | 0.777
A21G G63C | 0.73
A21G G63A | 0.863
A21U C24G C29G C49U | ≤ 0.5
A21U C31G C33G C60A | 0.543
A21U C29G U35G G41C | ≤ 0.5
A21G U26A A65C | 0.527
A21G C29U G41C C55U G68C | ≤ 0.5
A21U C46U | 0.86
A21U C46A | 0.767
A21U C27G A40G | ≤ 0.5
A21U C30U U32A G63C | ≤ 0.5
A21U C22U A43C C49A | 0.595
A21U C24U C27A A37C A40U | ≤ 0.5
A21U C22G C60G G68A | ≤ 0.5
A21U A37U A45C G51A G67A | 0.67
A21U C24U C66U | ≤ 0.5
A21G U28A C30U C62A | 0.744
A21U A36C A45C G48A C55A | ≤ 0.5

Variant | yeast fitness
A21G C31G A70G | 0.787
A21G C49G | 1.13
A21G C49A | 0.736
A21U A57C | 0.619
A21U A57G | 0.882
A21G G23A C27G G39C A45G | ≤ 0.5
A21U C24U G56A | 0.635
A21U C31A G39C C62G G68A | ≤ 0.5
A21U C22G G51C | ≤ 0.5
A21U A36G U47C U59A | 0.729
A21G C46A A70C | 1.07
A21G U54A C62U A65G G68A | ≤ 0.5
A21U C24U C27A U35C A37C A40U G67C | ≤ 0.5
A21U C24A A37U G48C | 0.534
A21G C49U C62A | 0.602
A21G C49U C62G | 0.566
A21U C33A C34G G51C | ≤ 0.5
A21G C33U | 0.73
A21G U53C A57C A69U | 0.597
A21G C31U U35C C61U C66U | ≤ 0.5
A21U C27A | 0.583
A21G C29U G38A C62U G67C | 0.629
A21G C33G G67A | ≤ 0.5
A21U A65G | 0.942

Variant | yeast fitness
A21G C30A C33G U59A C66U | 0.535
A21U C24U C27A A37C A40U G67C | 0.54
A21U C30G A70U | 0.677
A21U A45C | 0.913
A21G G44A A45U | 0.914
A21U A43C A45U C49G C61U | 0.56
A21U A40G C49G | ≤ 0.5
A21G U35A C55U A65G | ≤ 0.5
A21G C33U C60A | ≤ 0.5
A21G C33U C60U | 0.603
A21U C29G G58C | 0.502
A21U C29G G58A | ≤ 0.5
A21G C66U A69U | 0.771
A21G C29U A45U | 0.86
A21G C34U A37G C60A | 0.651
A21U A43U G63A | ≤ 0.5
A21G C55G C66U A69C | ≤ 0.5
A21U C30U U32A | ≤ 0.5
A21U C29G C31G A43U G58A U59C | ≤ 0.5
A21U C27G A45C | ≤ 0.5
A21G U47A G48A A65U | ≤ 0.5
A21G C29G A65U G67U | ≤ 0.5
A21G C34U | 0.701
A21G C34G | 0.598

Variant | yeast fitness
A21G U32G G41C | ≤ 0.5
A21G G38C G68C | ≤ 0.5
A21G C66A | 0.701
A21U C27G C33U C34A C61U | ≤ 0.5
A21G U32C U59G C66U A70C | 0.703
A21U C34G C60G | ≤ 0.5
A21G C34G C66U | ≤ 0.5
A21G C31A A42G | 0.561
A21U A70G | 0.786
A21G C34U C55G | ≤ 0.5
A21U A57U G68C | ≤ 0.5
A21U A45U G67C | 0.598
A21G C61G U64G | 0.586
A21G G48C A57G G63A | ≤ 0.5
A21U C31U | 0.717
A21G C61G | 0.654
A21G C61U | 1
A21G C61A | 0.645
A21U C22G C31U U54A C55U | ≤ 0.5
A21U C22U U32A C49G | ≤ 0.5
A21G C33A G51A A57U A65U | ≤ 0.5
A21U C30A A69U | 0.815
A21U C27U U53C | ≤ 0.5
A21U C27A G50C G52C G67C | ≤ 0.5

Variant | yeast fitness
A21G U59G U64C A65U | 0.586
A21U C46A C62U C66U | ≤ 0.5
A21G G52A A57U G67C | ≤ 0.5
A21G C46U C55G | 0.603
A21G G25C C29A G58A | 0.54
A21U C29G A57U A65C | ≤ 0.5
A21U A40C G56A | ≤ 0.5
A21G U35C | 0.728
A21G U35A | 0.674
A21G U32C | 1.03
A21G G25C A65G | 0.751
A21G C31G | 1.05
A21U A42G C55U | 0.601
A21G C31G G63A | 0.774
A21G G23C | 0.676
A21G G23A | 0.787
A21G U47C A65C | 0.63
A21U A37U A65C | 0.672
A21U C33U A43U C49G G50C C61U C66U | ≤ 0.5
A21G C33G G38A G63A | ≤ 0.5
A21G U26C C29U G56C A69U | ≤ 0.5
A21G C33A C49U C55G | ≤ 0.5
A21U C31U G52A A69G | 0.706
A21G C60G | 0.667

Variant | yeast fitness
A21G G23A C31U G63C A69U | ≤ 0.5
A21U C33G G41C | ≤ 0.5
A21G C49U A70G | 0.817
A21U C33U C49A C55U | ≤ 0.5
A21G G23C U28A | ≤ 0.5
A21U A40C U59C C62U G67U | ≤ 0.5
A21G G41A A42C A57C A69G | 0.686
A21G U47C | 0.921
A21G U47A | 0.822
A21G C29G C55U A69C | ≤ 0.5
A21G C61G C66U A69U | ≤ 0.5
A21G C31G A45G | 0.938
A21G G68A | 1.01
A21G G39C C62U | ≤ 0.5
A21U C22U G39A C46U C62U | ≤ 0.5
A21G G23A A57U C61G | 0.623
A21U A42C | 0.741
A21G C33U G51C | ≤ 0.5
A21G C33A G41C | ≤ 0.5
A21G C34G G63A G67C | ≤ 0.5
A21G C34A C55A A69C | 0.565
A21U C34G U64A | ≤ 0.5
A21G G23A A45C G52A A69C | 0.521
A21G G52A A57G C66G | ≤ 0.5

Variant | yeast fitness
A21U C31A G39C C61A | 0.579
A21G C30G G67U | ≤ 0.5
A21G G50A C55U | 0.533
A21U A57U C61G | ≤ 0.5
A21U C24A A43C G48A A69C | ≤ 0.5
A21U C30A U35C A40G | ≤ 0.5
A21G G39C A42C | 0.563
A21U C24U C61U C66U | ≤ 0.5
A21U C46U C66A | ≤ 0.5
A21G C33U U59A | ≤ 0.5
A21U A45U G52A | ≤ 0.5
A21G G23A C46A | 0.543
A21G C30U | 0.97
A21G C30G | 0.784
A21G C33U G44C A70C | ≤ 0.5
A21U C24A C27A U32C U64A | ≤ 0.5
A21G U28A C30U | ≤ 0.5
A21G U35A A43U U59C | ≤ 0.5
A21G U64C | 0.864
A21U C55U C62G | ≤ 0.5
A21U C22U C49A | 0.56
A21U C34G G39A C55U C61G | ≤ 0.5
A21U C22G C33U | 0.572
